Measured values reported in ChEMBL document CHEMBL1146916, “Studies towards the conception of new selective PPARbeta/delta ligands” (Bioorg Med Chem Lett, 2006).
Calls of active or inactive are those of the source. No cut-off for these calls is given here.

Key:
[1] = biological target: T1, Peroxisome proliferator-activated receptor delta (Homo sapiens, UniProt Q03181); assay: (§1) Activity at PPARbeta/delta by luciferase reporter gene transactivation assay in COS7 cells; format: functional, cell-based, COS-7
T1 sequence (Q03181 whole entry): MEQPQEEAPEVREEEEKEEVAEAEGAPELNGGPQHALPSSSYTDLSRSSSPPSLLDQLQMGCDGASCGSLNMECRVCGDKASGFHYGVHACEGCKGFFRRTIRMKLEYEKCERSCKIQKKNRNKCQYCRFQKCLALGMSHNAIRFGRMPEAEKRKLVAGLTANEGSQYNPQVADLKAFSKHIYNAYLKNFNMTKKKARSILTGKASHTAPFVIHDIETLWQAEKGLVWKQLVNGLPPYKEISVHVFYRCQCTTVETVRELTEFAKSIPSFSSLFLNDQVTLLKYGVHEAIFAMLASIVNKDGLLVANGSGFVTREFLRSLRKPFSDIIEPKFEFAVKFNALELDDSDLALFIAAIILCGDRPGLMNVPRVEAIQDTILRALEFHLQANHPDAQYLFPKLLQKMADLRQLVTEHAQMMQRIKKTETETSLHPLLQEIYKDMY

[2] = biological target: T2, Peroxisome proliferator-activated receptor alpha (Homo sapiens, UniProt Q07869); assay: (§2) Activity at PPARalpha by luciferase reporter gene transactivation assay in COS7 cells; format: functional, cell-based, COS-7
T2 sequence (Q07869 whole entry): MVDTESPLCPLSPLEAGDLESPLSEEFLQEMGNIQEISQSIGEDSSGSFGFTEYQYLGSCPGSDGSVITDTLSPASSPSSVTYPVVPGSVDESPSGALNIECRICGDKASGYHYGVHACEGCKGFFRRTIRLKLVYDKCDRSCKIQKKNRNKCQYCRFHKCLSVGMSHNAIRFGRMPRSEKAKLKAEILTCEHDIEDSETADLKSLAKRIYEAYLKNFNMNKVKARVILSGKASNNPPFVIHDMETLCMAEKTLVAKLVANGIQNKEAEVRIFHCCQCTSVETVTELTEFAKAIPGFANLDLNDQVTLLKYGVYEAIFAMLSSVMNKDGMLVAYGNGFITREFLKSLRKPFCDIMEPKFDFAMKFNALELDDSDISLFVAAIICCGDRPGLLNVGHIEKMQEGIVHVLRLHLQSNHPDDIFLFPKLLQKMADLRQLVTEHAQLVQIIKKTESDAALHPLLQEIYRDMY

[3] = biological target: T3, Peroxisome proliferator-activated receptor gamma (Homo sapiens, UniProt P37231); assay: Activity at PPARgamma by luciferase reporter gene transactivation assay in COS7 cells; format: functional, cell-based, COS-7
T3 sequence (P37231 whole entry): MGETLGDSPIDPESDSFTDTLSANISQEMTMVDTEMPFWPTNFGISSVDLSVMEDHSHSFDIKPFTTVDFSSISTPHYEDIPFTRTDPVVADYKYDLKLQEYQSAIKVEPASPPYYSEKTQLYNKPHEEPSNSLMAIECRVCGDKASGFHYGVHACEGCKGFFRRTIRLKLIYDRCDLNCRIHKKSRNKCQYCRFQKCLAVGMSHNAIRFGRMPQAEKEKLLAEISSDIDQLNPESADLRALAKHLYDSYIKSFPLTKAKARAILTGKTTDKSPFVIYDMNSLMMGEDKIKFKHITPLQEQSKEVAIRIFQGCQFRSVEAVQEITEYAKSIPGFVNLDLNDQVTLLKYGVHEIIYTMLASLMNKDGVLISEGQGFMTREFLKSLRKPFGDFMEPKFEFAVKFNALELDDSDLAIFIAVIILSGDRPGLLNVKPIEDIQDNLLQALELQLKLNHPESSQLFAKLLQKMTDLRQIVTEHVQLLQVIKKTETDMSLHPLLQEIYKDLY

[4] = biological target: T4, Peroxisome proliferator-activated receptor alpha (Homo sapiens) (UniProt Q07869); assay: Activity at PPARalpha by luciferase reporter gene transactivation assay in COS7 cells relative to WY-14643 at 10 uM; format: functional, cell-based; settings: COS-7
T4 sequence (whole entry): T2 sequence (Q07869 whole entry)
Summary of the method: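 Cos-7 cells were transiently transfected, using PEI in OptiMEM for 3 h at 37 °C, with the pG5-TK-pGL3 luciferase reporter, pGAL4hPPARa (Gal4 DBD–human PPARα LBD) and pCMV-β-galactosidase. Cells were reseeded in 96-well plates and treated for 16 h in DMEM with 0.2% FCS at 10 µM–10 nM. Luciferase was normalized to β-galactosidase, and maximal activity was expressed versus the WY14.643 positive control. Experiments were run at least three times.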

[5] = biological target: T4, Peroxisome proliferator-activated receptor alpha (Homo sapiens); assay: as §2; format: functional, cell-based; settings: COS-7
[6] = biological target: T5, Peroxisome proliferator-activated receptor delta (Homo sapiens) (UniProt Q03181); assay: as §1; format: functional, cell-based; settings: COS-7
T5 sequence (whole entry): T1 sequence (Q03181 whole entry)

Homo sapiens = species on record: Homo sapiens; assay: Selectivity for human PPARdelta over human PPARalpha
Summary of the method: (§3)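 The selectivity ratio is taken from EC50 values measured in Cos-7 cells transiently transfected with the pG5-TK-pGL3 luciferase reporter plus Gal4 DBD–human PPARβ/δ, PPARα or PPARγ LBD chimeras and β-galactosidase control. Cells were treated for 16 h in 0.2% FCS DMEM at 10 µM–10 nM. EC50s were fitted from β-gal-normalized luciferase and are means of three experiments.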

[7] = biological target: PPAR delta/gamma (Homo sapiens) (UniProt P37231+Q03181); assay: Selectivity for human PPARdelta over human PPARgamma; format: protein assay; summary of the method: as §3

Structure (SMILES) | EC50 [1] | EC50 [2] | EC50 [3] | Activity [4] | Activity [5] | Activity [6] | Selectivity ratio [7] | Selectivity ratio (Homo sapiens)
CCCc1cc(C(F)(F)F)ccc1OCCCOc1ccc(OCC(=O)OC)c(C)c1 | 16 nM | 1010 nM | 1260 nM | 85% | – | – | – | –
CCCc1ccccc1OCCCOc1ccc(OCC(=O)OC)cc1 | 1050 nM | – | – | – | inactive | – | – | –
CCCc1cc(C(F)(F)F)ncc1OCCCOc1ccc(OCC(=O)O)c(C)c1 | 15 nM | 1330 nM | 1580 nM | 136% | – | – | – | > 100
Cc1cc(SCc2sc(-c3ccc(C(F)(F)F)cc3)nc2C)ccc1OCC(=O)O | – | – | – | 452% | – | – | – | –
COC(=O)COc1ccc(OCCCOc2cccc(O)c2)cc1 | – | – | – | – | inactive | inactive | – | –
CCCc1c(OCCCOc2ccc(OCC(=O)OC)cc2)cnc(C(C)=O)c1O | 82 nM | 8390 nM | 757 nM | 64% | – | – | – | –
CCCc1cc(C(F)(F)F)ccc1OCCCOc1ccc(OCC(=O)O)c(C)c1 | 7 nM | 103 nM | 153 nM | 40% | – | – | – | –
CCCc1cc(C(F)(F)F)ccc1OCCCOc1ccc(OCC(=O)OC)cc1 | 98 nM | 1400 nM | 1190 nM | 49% | – | – | – | –

The next lines start with results.

EC50 [1] | EC50 [2] | EC50 [3] | Activity [4] | Activity [5] | Activity [6] | Selectivity ratio [7] | Structure (SMILES) | Selectivity ratio (Homo sapiens)
10000 nM | – | – | – | inactive | – | – | CC(=O)c1ccc(OCCCOc2ccc(OCC(=O)O)cc2)cc1O | –
– | – | – | – | inactive | inactive | – | CC(=O)c1ccc(OCCCOc2ccc(OCC(=O)O)cc2)cc1 | –
457 nM | 1070 nM | 288 nM | 32% | – | – | – | CCCc1c(OCCCOc2ccc(OCC(=O)OC)cc2)ccc(C(C)=O)c1O | –
125 nM | 977 nM | 1820 nM | – | – | – | 15 | CCCc1c(OCCCOc2ccc(OCC(=O)O)cc2)ccc(C(C)=O)c1O | 8
